# Source: PubChem (Sanford-Burnham Center for Chemical Genomics)
# Compounds with a hit are over-represented: about 2.3% of the library has one in this group of screens.
# SKN-1 block: suppressors of acrylamide-induced Pgst-4::GFP reporter in worms, primary screen, SKN-1 inhibitor project, whole organism, uHTS, GFP/RFP fluorescence ratio, strain VP596; 360,000 compounds, 0.49% hits; AID 624304, 2012; inhibition, % at 21.8 µM; C. elegans VP596 Pgst-4::GFP/RFP ratio, 24 h;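 active = interference check ratio from 0.5 to 1.5 plus GFP to RFP signal ratio inhibition reaching or exceeding a fixed threshold, cut at about 30% in these data, passing the limit was not always enough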
# Rpn11 block: Rpn11 (PSMD14) deubiquitinase inhibitors, primary screen, biochemical, fluorescence polarization, uHTS | 26S proteasome non-ATPase regulatory subunit 14 (Homo sapiens), O00487 | human 26S proteasome, Ub4-pepOG fluorescence polarization; 20S core pre-blocked with epoxomicin | inhibition, % at 20 µM | 360,000 compounds, 0.59% hits;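 active = inhibition at 20 µM, scaled to each plate's controls, above about 33%, limit read from the data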
# CSN inh: inhibitors of CSN-mediated cullin deneddylation, primary screen, biochemical, fluorescence polarization, uHTS; Purified CSN, SCF-Nedd8-OG deneddylation; 360,000 compounds, 0.38% hits; inhibition, % at 12.5 µM; AID 651999, 2013;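 active = pattern-corrected inhibition above about 35%, with an unprinted fluorescence ratio check between 0.5 and 1.5, limit read from the data, passing the limit was not always enough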;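 note: 0% = enzyme with substrate and 100% = substrate without enzyme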
#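 assay system = purified human Csn5 enzyme expressed in HEK293T cells | amount = 0.24 nM enzyme | buffer or medium = Tris/NaCl/DTT buffer, pH 7.5 | reagent = 10 nM SCFSkp2-Nedd8OG | compound = one concentration, 12.5 µM, 0.25% DMSO | times = 90 min reaction at room temperature | signal = FP | read-out basis = % inhibition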
# SUMO1-SIM PPI: modulators of SUMO1 protein-protein interactions, primary screen, biochemical, uHTS; SUMO1 binding to a labelled peptide, TR-FRET, 1 h; inhibition, % at 20 µM; 360,000 compounds, 0.33% hits; in the data active = inhibition above about 37%
# DNMT1 block: human DNMT1 methyltransferase inhibitors, primary screen, biochemical, molecular beacon, fluorescence, HinP1I cleavage, uHTS | DNA (cytosine-5)-methyltransferase 1 (Homo sapiens), P26358 | inhibition (reported as % activation of signal), % at 10 µM | 360,000 compounds, 0.83% hits | AID 588458, 2011; in the data active = inhibition above about 50%
# Target sequence (P26358 504-1616 limits assumed): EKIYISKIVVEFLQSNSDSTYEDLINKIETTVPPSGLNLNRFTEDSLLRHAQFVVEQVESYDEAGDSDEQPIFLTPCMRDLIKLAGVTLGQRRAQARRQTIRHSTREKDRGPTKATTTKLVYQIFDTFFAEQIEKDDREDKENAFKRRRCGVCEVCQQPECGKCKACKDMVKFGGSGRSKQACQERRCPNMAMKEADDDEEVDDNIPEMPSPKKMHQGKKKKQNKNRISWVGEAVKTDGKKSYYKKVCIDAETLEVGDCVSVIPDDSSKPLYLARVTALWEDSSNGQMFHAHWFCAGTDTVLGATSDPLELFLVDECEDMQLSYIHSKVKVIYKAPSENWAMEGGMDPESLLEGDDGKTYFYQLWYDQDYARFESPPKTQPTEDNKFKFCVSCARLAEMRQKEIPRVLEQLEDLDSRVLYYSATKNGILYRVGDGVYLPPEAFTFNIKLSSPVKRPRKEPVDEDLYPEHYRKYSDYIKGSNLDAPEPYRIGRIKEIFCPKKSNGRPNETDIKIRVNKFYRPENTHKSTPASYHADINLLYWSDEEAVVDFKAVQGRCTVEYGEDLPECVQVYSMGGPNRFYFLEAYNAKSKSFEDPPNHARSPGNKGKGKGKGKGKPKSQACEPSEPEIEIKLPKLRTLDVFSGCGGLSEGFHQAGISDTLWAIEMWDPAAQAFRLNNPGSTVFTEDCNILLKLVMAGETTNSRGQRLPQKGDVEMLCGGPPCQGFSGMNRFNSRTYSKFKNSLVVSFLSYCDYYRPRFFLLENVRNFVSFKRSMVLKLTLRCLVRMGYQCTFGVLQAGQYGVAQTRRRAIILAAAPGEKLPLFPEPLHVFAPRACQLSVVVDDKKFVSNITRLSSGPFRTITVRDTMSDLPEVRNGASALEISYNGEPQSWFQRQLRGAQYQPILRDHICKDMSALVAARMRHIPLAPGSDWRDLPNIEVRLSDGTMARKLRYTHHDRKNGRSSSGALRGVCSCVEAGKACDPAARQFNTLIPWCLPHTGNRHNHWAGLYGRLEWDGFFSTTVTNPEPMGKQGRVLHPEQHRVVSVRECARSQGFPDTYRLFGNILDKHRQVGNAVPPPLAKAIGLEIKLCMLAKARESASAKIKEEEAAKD
# MT1-MMP act inh: blockers of MT1-MMP proenzyme processing, primary screen, HT1080 RFP-PRO-GFP cells, GFP/RFP fluorescence; Matrix metalloproteinase-14 (Homo sapiens), P50281; GFP/RFP ratio fluorescence, overnight; percent of plate control window, DMSO zero; GFP/RFP ratio change, % at 20 µM; 360,000 compounds, 0.061% hits; AID 651647, 2012;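 active = GFP/RFP ratio change of at least 30% with cell ATP level not reduced by more than half and red fluorescence within 50% of control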
#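 Test system: HT1080 RFP-PRO-GFP cells; Benchmarks: DMSO and RFP-L50D-GFP cell wells; Timing: cells overnight before dosing, compound overnight, 37 °C, 5% CO2; Compound: one 20 µM compound dose with 1% DMSO; Read-out: GFP/RFP fluorescence ratio.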
# DNMT1 interf DR: spectral interference with molecular beacon fluorescence, dose response, artefact control for DNMT1 inhibitor project, biochemical, fluorescent molecular beacon; spectral interference counter-screen; IC50, µM; 200 tested, under 10 active; shares compounds with DNMT1 block; call rule not given here
# DNMT1 confirm: DNMT1 methyltransferase inhibitor retest, confirmation, biochemical, molecular beacon, fluorescence, single concentration; shares compounds with DNMT1 block; inhibition, % at 10 µM; AID 602385, 2012; 2,300 compounds, 8% hits; DNMT1 molecular beacon HinP1I cleavage;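 active = average inhibition of at least 30% in the single-concentration confirmation test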
# DNMT1 interf: counter-screen for DNMT1 inhibitors: spectral interference; shares compounds with DNMT1 block; DNMT1 molecular beacon spectral interference counterscreen, fluorescence 485/520; 2,300 compounds, 1% hits; activation (fluorescence interference), % at 10 µM;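 active = activation of at least 30% at 10 µM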;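 note: DNMT1 catalytic domain with a HinP1I cleavage step and a FAM/dabcyl DNA beacon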
# An asterisk follows results filed as active; . = no result given.
SMILES,SKN-1 block,Rpn11 block,CSN inh,SUMO1-SIM PPI,DNMT1 block,MT1-MMP act inh,DNMT1 confirm,DNMT1 interf,others
COc1ccc(S(=O)(=O)N2CCC[C@H]2C(=O)N2CCC[C@H]2C(=O)N(C)Cc2ccccc2)cc1C,-7,.,-4,2,.,1,.,.,
NS(=O)(=O)c1ccc(NC(=O)/C=C/c2ccco2)cc1,7,-2,19,0,62*,-1,7,0,
CC(O)(c1cccc(F)c1)c1nc(-c2csc3ccccc23)cs1 (stereo not drawn),32,8,4,-6,-16,-1,.,.,
CNc1ccccc1C(C)(C)c1cc(-c2cc(C)cc(C)c2)no1,8,1,-3,-3,3,-3,.,.,
COc1ccccc1C#Cc1cnc2c(c1)C(=O)N([C@H](C)CO)C[C@H](C)[C@@H](CN(C)S(=O)(=O)c1cn(C)cn1)O2,-2,1,-2,-2,100*,0,7,9,
O=C(COC(=O)/C=C/c1ccco1)NCc1ccco1,-7,-9,10,-3,52*,0,2,4,
O=C(CC1C[C@H](C(=O)N2CCCCC2)[C@@]2(CCc3ccccc3)c3[nH]c4ccccc4c3CCN2C1=O)NCCC1=CCCCC1 (stereo partly drawn),10,-5,-2,2,60*,-11,4,7,
Nc1cc(S(=O)(=O)O)cc([N+](=O)[O-])c1O,7,2,12,-3,66*,-1,72*,-5,DNMT1 interf DR=>99
O=C(C1COc2ccccc2O1)N1CCc2ccccc21 (stereo not drawn),11,-9,3,8,58*,5,11,2,
COC(=O)c1cc(Br)c(=O)n(Cc2ccco2)c1,-8,-2,-4,0,1,0,.,.,
O=C(COC(=O)c1ccccc1O)Nc1ncc(Cl)cc1Cl,9,-7,5,24,64*,-2,12,4,
Cc1cc(C)c(NC(=O)C2C(=O)Nc3ccccc3C(=O)N2C(C)(C)C)c(C)c1 (stereo not drawn),11,.,-3,0,.,1,.,.,
O=c1oc2ccccc2cc1-c1nc2c(s1)CCc1ccccc1-2,10,0,1,-5,-28,-14,.,.,
Cc1ccc2nc(/C(C#N)=C/c3ccc(-c4cccc([N+](=O)[O-])c4)o3)[nH]c2c1,16,-34,45,-5,83*,-141,-1,-4,
CCOc1ccc(C(=O)CCC(=O)NCC(=O)Nc2ccc(F)c(F)c2F)cc1,4,1,3,-7,-1,0,.,.,
COc1ccc(OC)c(-n2c(SCC(=O)Nc3cccc(S(N)(=O)=O)c3)nc3ccccc3c2=O)c1,12,5,1,3,67*,-7,2,2,
COc1ccc(N(C(=O)Cn2nnc(-c3ccccc3F)n2)C(C(=O)NCC2CCCO2)c2ccc(Cl)cc2)cc1 (stereo not drawn),-3,-4,-11,3,53*,0,3,1,
CCC1CCCCN1CCCNC(=O)CCCOc1cc(=O)n(C)c2ccccc12 (stereo not drawn),5,-9,-5,1,6,1,.,.,
